The source made the active and inactive calls. No cut-off for these calls is given here.
Experiments:
[1] = tested on: MCF7; test: Antiproliferative activity against human MCF7 cells after 72 hrs by MTS assay; assay type: functional, cell-based; conditions: MCF7, 72 h
Summary of the method: (§1)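 Cells kept in Advanced DMEM/F12 at 37 °C, 5% CO2, humidified. Seeded at 3000 cells/well, left 24 h, then given compound or vehicle in DMSO (1% DMSO final) at varying concentrations for 72 h. Viable cells read by MTS/PMS proliferation kit. Vehicle wells set to 100% proliferation. IC50 as mean ± SD of at least three separate experiments run in triplicate.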

[2] = tested on: SK-BR-3; test: Antiproliferative activity against human SKBR3 cells after 72 hrs by MTS assay; assay type: functional, cell-based; conditions: SK-BR-3, 72 h; summary of the method: as §1
[3] = Antiproliferative activity against human LNCaP-LN3 cells after 72 hrs by MTS assay; assay type: functional, cell-based; conditions: LNCaP-LN3, 72 h; summary of the method: as §1
[4] = Antiproliferative activity against human PC3MM2 cells after 72 hrs by MTS assay; assay type: functional, cell-based; conditions: PC3MM2, 72 h; summary of the method: as §1
[5] = molecular target: T1, Heat shock protein HSP90 (Homo sapiens) (UniProt P07900+P08238); test: Inhibition of C-terminal HSP90 in human MCF7 cells assessed as degradation of cyclin D1 at 4.49 to 44.95 uM after 24 hrs by Western blot analysis relative to control; assay type: cell-based
[6] = molecular target: T1, Heat shock protein HSP90 (Homo sapiens); test: Inhibition of C-terminal HSP90 in human MCF7 cells assessed as degradation of HER2 at 4.49 to 44.95 uM after 24 hrs by Western blot analysis relative to control; assay type: cell-based
[7] = molecular target: T1, Heat shock protein HSP90 (Homo sapiens); test: Inhibition of C-terminal HSP90 in human MCF7 cells assessed as degradation of cRAF at 4.49 to 44.95 uM after 24 hrs by Western blot analysis relative to control; assay type: cell-based
[8] = molecular target: T1, Heat shock protein HSP90 (Homo sapiens); test: Inhibition of […] HSP90 in human MCF7 cells assessed as reduction in HSP90 expression at 4.49 to 44.95 uM after 24 hrs by Western blot analysis relative to control; assay type: cell-based
[9] = molecular target: T1, Heat shock protein HSP90 (Homo sapiens); test: Inhibition of C-terminal HSP90 in human MCF7 cells assessed as degradation of cyclin D1 at 2.945 to 29.45 uM after 24 hrs by Western blot analysis relative to control; assay type: cell-based
[10] = molecular target: T1, Heat shock protein HSP90 (Homo sapiens); test: Inhibition of C-terminal HSP90 in human MCF7 cells assessed as degradation of cRAF at 2.945 to 29.45 uM after 24 hrs by Western blot analysis relative to control; assay type: cell-based
[11] = molecular target: T1, Heat shock protein HSP90 (Homo sapiens); test: Inhibition of C-terminal HSP90 in human MCF7 cells assessed as degradation of HER2 at 2.945 to 29.45 uM after 24 hrs by Western blot analysis relative to control; assay type: cell-based
[12] = molecular target: T1, Heat shock protein HSP90 (Homo sapiens); test: Inhibition of […] HSP90 in human MCF7 cells assessed as reduction in HSP90 expression at 2.945 to 29.45 uM after 24 hrs by Western blot analysis relative to control; assay type: cell-based

IC50 [1]	IC50 [2]	inhibition [5]	inhibition [6]	inhibition [7]	inhibition [8]	inhibition [9]	inhibition [10]	inhibition [11]	inhibition [12]	Compound	IC50 [3]	IC50 [4]
12.2 µM	15.7 µM	–	–	–	–	–	–	–	–	COc1cccc(-c2cc(C(=O)NCCc3c(O)cc(OC4CCN(C)CC4)cc3-c3cccc(F)c3)ccc2OC)c1	44.8 µM	> 50 µM
> 50 µM	43.9 µM	–	–	–	–	–	–	–	–	COc1cccc(-c2cc(C(=O)NCCc3cc(C)c(O[C@@H]4OC(C)(C)[C@H](OC)[C@@H](O)[C@H]4O)cc3-c3cccc(F)c3)ccc2OC)c1	> 100 µM	> 100 µM
8.99 µM	43.5 µM	Active	Active	Active	inactive	–	–	–	–	COc1cccc(-c2cc(C(=O)NCCc3ccc(O[C@@H]4OC(C)(C)[C@H](OC)[C@@H](O)[C@H]4O)c(C)c3-c3cccc(F)c3)ccc2OC)c1	25.1 µM	> 50 µM
23.8 µM	23.5 µM	–	–	–	–	–	–	–	–	COc1cccc(-c2cc(C(=O)NCCc3c(O)cc(O[C@@H]4OC(C)(C)[C@H](OC)[C@@H](O)[C@H]4O)cc3-c3cccc(F)c3)ccc2OC)c1	> 50 µM	> 50 µM
7.86 µM	8.16 µM	–	–	–	–	–	–	–	–	COc1cc(OC2CCN(C)CC2)cc(-c2cccc(F)c2)c1CCNC(=O)c1ccc(O)c(CC=C(C)C)c1	> 100 µM	1.84 µM
> 50 µM	> 50 µM	–	–	–	–	–	–	–	–	COc1cccc(-c2cc(C(=O)NCCc3ccc(O[C@@H]4OC(C)(C)[C@H](OC)[C@@H](O)[C@H]4O)cc3-c3cccc(F)c3)ccc2OC)c1	15.9 µM	> 50 µM
35.6 µM	15.2 µM	–	–	–	–	–	–	–	–	CC(C)=CCc1cc(C(=O)NCCc2cc(C)c(OC3CCN(C)CC3)cc2-c2cccc(F)c2)ccc1O	> 100 µM	> 100 µM
17.8 µM	21.3 µM	–	–	–	–	–	–	–	–	COc1cccc(-c2cc(C(=O)NCCc3ccc(OC4CCN(C)CC4)c(C)c3-c3cccc(F)c3)ccc2OC)c1	> 50 µM	> 50 µM
44.7 µM	49.4 µM	–	–	–	–	–	–	–	–	COc1cccc(-c2cc(C(=O)NCCc3c(OC)cc(O[C@@H]4OC(C)(C)[C@H](OC)[C@@H](O)[C@H]4O)cc3-c3cccc(F)c3)ccc2OC)c1	8.09 µM	10.6 µM
11.3 µM	9.29 µM	–	–	–	–	–	–	–	–	COc1cccc(-c2cc(C(=O)NCCc3ccc(OC4CCN(C)CC4)c(O)c3-c3cccc(F)c3)ccc2OC)c1	22.4 µM	8.61 µM
11.3 µM	15.3 µM	–	–	–	–	–	–	–	–	COc1cccc(-c2cc(C(=O)NCCc3ccc(OC4CCN(C)CC4)c(N)c3-c3cccc(F)c3)ccc2OC)c1	22.4 µM	18.9 µM
8.71 µM	5.72 µM	–	–	–	–	–	–	–	–	COc1cccc(-c2cc(C(=O)NCCc3c(OC)cc(OC4CCN(C)CC4)cc3-c3cccc(F)c3)ccc2OC)c1	> 100 µM	32.1 µM
9.14 µM	7.81 µM	–	–	–	–	–	–	–	–	COc1cccc(-c2cc(C(=O)NCCc3cc(C)c(OC4CCN(C)CC4)cc3-c3cccc(F)c3)ccc2OC)c1	20.8 µM	13.9 µM
15.4 µM	23.7 µM	–	–	–	–	–	–	–	–	COc1cccc(-c2cc(C(=O)NCCc3ccc(OC4CCN(C)CC4)cc3-c3cccc(F)c3)ccc2OC)c1	22.5 µM	5.49 µM
> 500 µM	> 500 µM	–	–	–	–	–	–	–	–	CO[C@@H]1[C@@H](O)[C@@H](O)[C@H](Oc2ccc(CCNC(C)=O)c(-c3cccc(F)c3)c2)OC1(C)C [CEMDOMESPIB]	> 500 µM	> 500 µM
5.89 µM	7.59 µM	–	–	–	–	Active	Active	Active	inactive	CC(C)=CCc1cc(C(=O)NCCc2c(O)cc(OC3CCN(C)CC3)cc2-c2cccc(F)c2)ccc1O	22.8 µM	1.32 µM
1.45 µM	3.25 µM	–	–	–	–	–	–	–	–	CC(C)=CCc1cc(C(=O)NCCc2ccc(OC3CCN(C)CC3)c(O)c2-c2cccc(F)c2)ccc1O	23.1 µM	42.3 µM

Reference: ChEMBL document CHEMBL4219037, “Modified biphenyl Hsp90 C-terminal inhibitors for the treatment of cancer” (Bioorg Med Chem Lett, 2017)
